Experimental data: ChEMBL document CHEMBL2311436, “Synthesis of acylated glycoconjugates as templates to investigate in vitro biopharmaceutical properties” (Bioorg Med Chem Lett, 2013)

What was measured:
Liver microsomes [1] = experiment: In vitro intrinsic clearance in human liver microsomes assessed per milligram; assay type: ADME, Microsome
How it was run: (§1)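 Compounds were incubated with human liver microsomes, and mass spectrometry monitored parent loss and the appearance of mono-, di- and tri-acylated and fully deacylated hydrolysis products.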

Plasma = experiment: (§2) Degradation half life in human plasma; assay type: ADME, cell-free
How it was run: (§3)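 Compounds were incubated in human plasma at 37 °C, and ester hydrolysis was followed by mass spectrometry. Tri-, di- and mono-acylated intermediates and the fully deacylated product were tracked by their characteristic molecular weights.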

Liver microsomes [2] = experiment: In vitro intrinsic clearance in human liver microsomes assessed per milligram of protein in presence of NADPH; assay type: ADME, Microsome; how it was run: as §1
Albumin = Albumin (Homo sapiens, UniProt P02768); experiment: Binding affinity to human serum albumin by chromatographic HSA binding assay; assay type: ADME; settings: isolated protein
How it was run: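 Protein binding was estimated from retention time on an immobilized human serum albumin (HSA) HPLC column, correlated against standard compounds with known protein binding values. This was used in place of equilibrium dialysis or ultrafiltration because the esters may deacylate under those conditions.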

[3] = as §2; assay type: ADME, cell-free; how it was run: as §3

Albumin, sequence (P02768 whole entry): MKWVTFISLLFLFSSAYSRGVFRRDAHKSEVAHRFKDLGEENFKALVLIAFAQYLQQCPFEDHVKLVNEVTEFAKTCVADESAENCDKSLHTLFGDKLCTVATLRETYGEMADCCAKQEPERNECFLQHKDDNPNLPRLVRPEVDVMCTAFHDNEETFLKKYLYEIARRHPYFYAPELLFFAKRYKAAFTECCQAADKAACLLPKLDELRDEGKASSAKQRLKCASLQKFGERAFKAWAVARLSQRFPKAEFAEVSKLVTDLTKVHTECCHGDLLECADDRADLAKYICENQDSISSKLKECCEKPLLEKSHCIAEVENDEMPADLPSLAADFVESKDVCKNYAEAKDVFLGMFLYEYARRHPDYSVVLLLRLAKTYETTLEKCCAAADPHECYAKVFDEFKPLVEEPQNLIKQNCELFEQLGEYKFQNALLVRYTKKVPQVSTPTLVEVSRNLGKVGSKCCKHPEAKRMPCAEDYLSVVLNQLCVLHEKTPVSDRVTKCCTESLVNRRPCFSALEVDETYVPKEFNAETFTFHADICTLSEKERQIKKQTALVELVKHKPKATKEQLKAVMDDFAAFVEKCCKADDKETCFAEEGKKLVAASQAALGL

| CLH (Liver microsomes [1]) | t1/2 (Plasma) | CLH (Liver microsomes [2]) | Activity (Albumin) [%] | half-life [3] [min] | SMILES |
| --- | --- | --- | --- | --- | --- |
| < 7 µL/min | Stable | < 7 µL/min | < 99 | – | CC(C)CC(=O)OC[C@H]1O[C@@H](n2cc(-c3ccccc3)nn2)[C@H](OC(=O)CC(C)C)[C@@H](OC(=O)CC(C)C)[C@@H]1OC(=O)CC(C)C |
| < 7 µL/min | Stable | < 7 µL/min | < 99 | – | CCCCC(=O)OC[C@H]1O[C@@H](n2cc(-c3ccccc3)nn2)[C@H](OC(=O)CCCC)[C@@H](OC(=O)CCCC)[C@@H]1OC(=O)CCCC |
| 83 µL/min | – | 69 µL/min | 96 | 555 | CCCC(=O)OC[C@H]1O[C@@H](n2cc(-c3ccccc3)nn2)[C@H](OC(=O)CCC)[C@@H](OC(=O)CCC)[C@@H]1OC(=O)CCC |
| 423 µL/min | – | 397 µL/min | 59 | 55 | CC(=O)OC[C@H]1O[C@@H](n2cc(-c3ccccc3)nn2)[C@H](OC(C)=O)[C@@H](OC(C)=O)[C@@H]1OC(C)=O |
| ND(Unstable) | – | ND(Unstable) | 88 | 26 | CCC(=O)OC[C@H]1O[C@@H](n2cc(-c3ccccc3)nn2)[C@H](OC(=O)CC)[C@@H](OC(=O)CC)[C@@H]1OC(=O)CC |
| < 7 µL/min | Stable | < 7 µL/min | 19 | – | OC[C@H]1O[C@@H](n2cc(-c3ccccc3)nn2)[C@H](O)[C@@H](O)[C@@H]1O |
